Tests used:
Adenosine receptor A3 [1] = molecular target: T1, Adenosine receptor A3 (Homo sapiens, UniProt P0DMS8); assay: Antagonist activity at human adenosine A3 receptor expressed in CHO cells assessed as forskolin/C1-IB-MECA-induced inhibition of cAMP production; assay type: functional, cell-based
T1 sequence (P0DMS8 whole entry): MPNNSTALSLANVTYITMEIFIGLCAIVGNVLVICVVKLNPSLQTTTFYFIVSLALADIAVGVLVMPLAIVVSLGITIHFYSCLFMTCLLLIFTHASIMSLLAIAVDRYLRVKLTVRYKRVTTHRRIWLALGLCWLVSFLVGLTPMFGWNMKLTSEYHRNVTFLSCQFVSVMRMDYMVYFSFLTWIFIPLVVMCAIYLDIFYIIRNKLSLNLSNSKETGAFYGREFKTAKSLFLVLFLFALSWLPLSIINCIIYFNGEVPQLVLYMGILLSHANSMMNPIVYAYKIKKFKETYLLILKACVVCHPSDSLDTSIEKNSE
In short: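 Intact CHO cells (1 × 10⁶/assay) expressing human A3, in buffer pH 7.4 with 2 IU/mL adenosine deaminase and Ro 20-1724. Preincubated 10 min at 37 °C. Forskolin 1 μM with Cl-IB-MECA 100 nM. Stopped with cold 6% TCA, cAMP measured by [³H]cAMP competition protein binding. IC50 by sigmoid nonlinear regression.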

Adenosine receptor A2b = molecular target: T2, Adenosine receptor A2b (Homo sapiens, UniProt P29275); assay: Antagonist activity at human adenosine A2B receptor expressed in CHO cells assessed as inhibition of NECA-induced cAMP production; assay type: functional, cell-based
T2 sequence (P29275 whole entry): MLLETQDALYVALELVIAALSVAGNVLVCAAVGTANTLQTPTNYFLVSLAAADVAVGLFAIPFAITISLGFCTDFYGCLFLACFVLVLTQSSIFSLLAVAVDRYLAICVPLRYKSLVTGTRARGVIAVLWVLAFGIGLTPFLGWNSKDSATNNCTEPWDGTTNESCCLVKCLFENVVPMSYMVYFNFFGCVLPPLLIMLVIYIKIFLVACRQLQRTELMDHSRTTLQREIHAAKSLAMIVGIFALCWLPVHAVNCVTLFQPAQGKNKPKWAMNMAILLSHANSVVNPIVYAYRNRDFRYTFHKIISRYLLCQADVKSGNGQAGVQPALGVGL
In short: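 Intact CHO cells (1 × 10⁶/assay) expressing human A2B, in buffer pH 7.4 with 2 IU/mL adenosine deaminase and Ro 20-1724. Preincubated 10 min at 37 °C. NECA 100 nM stimulus. Stopped with cold 6% TCA, ether-extracted, cAMP measured by competition protein binding with [³H]cAMP. IC50 from sigmoid nonlinear regression.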

Adenosine receptor A2a = Adenosine receptor A2a (Homo sapiens, UniProt P29274); assay: Displacement of [3H]ZM241385 from human adenosine A2A receptor expressed in CHO cells after 60 mins by scintillation counter; assay type: cell-based
Sequence of Adenosine receptor A2a (P29274 whole entry): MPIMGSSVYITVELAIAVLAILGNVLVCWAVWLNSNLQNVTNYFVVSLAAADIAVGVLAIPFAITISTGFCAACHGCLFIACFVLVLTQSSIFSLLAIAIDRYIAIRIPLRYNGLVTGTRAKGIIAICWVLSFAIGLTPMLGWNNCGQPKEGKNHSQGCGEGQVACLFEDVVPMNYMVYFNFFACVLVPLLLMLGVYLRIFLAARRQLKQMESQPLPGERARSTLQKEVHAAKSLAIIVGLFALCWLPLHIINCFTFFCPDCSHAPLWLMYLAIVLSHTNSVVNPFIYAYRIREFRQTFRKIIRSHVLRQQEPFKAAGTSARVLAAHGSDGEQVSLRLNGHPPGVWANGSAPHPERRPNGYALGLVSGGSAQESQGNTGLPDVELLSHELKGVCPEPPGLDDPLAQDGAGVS
In short: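 Membranes from CHO cells expressing human A2A (50 μg protein), in 50 mM Tris-HCl, 10 mM MgCl2, pH 7.4, adenosine deaminase pretreated. [³H]ZM241385 2 nM, 6–8 concentrations, 60 min at 4 °C. Nonspecific binding with 1 μM ZM241385. Filtration, scintillation counting. Ki by Cheng–Prusoff. 3–4 experiments in duplicate.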

Adenosine receptor A3 [2] = molecular target: T1, Adenosine receptor A3; assay: Displacement of [3H]MRE-3008-F20 from human adenosine A3 receptor expressed in CHO cells after 120 mins by scintillation counter; assay type: cell-based
Adenosine receptor A1 = molecular target: T3, Adenosine receptor A1 (Homo sapiens, UniProt P30542); assay: Displacement of [3H]DPCPX from human adenosine A1 receptor expressed in CHO cells after 120 mins by scintillation counter; assay type: cell-based
T3 sequence (P30542 whole entry): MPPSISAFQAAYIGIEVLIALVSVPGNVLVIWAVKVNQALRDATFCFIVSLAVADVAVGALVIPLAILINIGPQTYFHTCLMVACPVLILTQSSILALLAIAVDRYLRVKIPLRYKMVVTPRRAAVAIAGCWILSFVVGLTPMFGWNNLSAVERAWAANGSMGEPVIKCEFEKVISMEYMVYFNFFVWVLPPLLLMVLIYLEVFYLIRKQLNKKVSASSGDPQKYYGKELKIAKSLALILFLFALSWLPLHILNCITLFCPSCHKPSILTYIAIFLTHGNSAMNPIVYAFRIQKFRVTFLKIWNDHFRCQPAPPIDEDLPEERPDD
In short: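 Membranes from CHO cells expressing human A1 (50 μg protein), in 50 mM Tris-HCl pH 7.4, pretreated with adenosine deaminase 2 IU/mL. [³H]DPCPX 1 nM, 6–8 test concentrations, 120 min at 25 °C. Nonspecific binding with 1 μM DPCPX. GF/B filtration. Ki by Cheng–Prusoff.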

[3] = molecular target: Adenosine receptors; A1 & A3 (Homo sapiens) (UniProt P30542+P0DMS8); assay: Selectivity ratio of Ki for human adenosine A1 receptor to Ki for human adenosine A3 receptor
[4] = Solubility of the compound in water at pH 7.4; assay type: physicochemical
In short: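 Hydrochloride salts, solubility measured in phosphate-buffered saline at pH 7.4.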

| SMILES | IC50 (Adenosine receptor A3 [1]) | IC50 (Adenosine receptor A2b) | Ki (Adenosine receptor A2a) | Ki (Adenosine receptor A3 [2]) | Ki (Adenosine receptor A1) | Ratio Ki [3] | solubility [4] |
| --- | --- | --- | --- | --- | --- | --- | --- |
| CCOC(=O)CN1CCC(NC(=O)Nc2nc3nn(C)cc3c3nc(-c4ccco4)nn23)CC1 | 41 nM | > 5000 nM | 1080 nM | 12.2 nM | 348 nM | – | – |
| Cn1cc2c(nc(NC(=O)NC3CCN(C(=O)Nc4ccncc4)CC3)n3nc(-c4ccco4)nc23)n1 | 82 nM | 3240 nM | 1860 nM | 21 nM | 1300 nM | – | – |
| C#CCN1CCC(NC(=O)Nc2nc3nn(C)cc3c3nc(-c4ccco4)nn23)CC1.Cl | – | – | – | – | – | – | 8000 µg/mL |
| COc1ccc(CNC(=O)N2CCC(NC(=O)Nc3nc4nn(C)cc4c4nc(-c5ccco5)nn34)CC2)cc1 | 34 nM | 3240 nM | > 5000 nM | 10.4 nM | 635 nM | – | – |
| CN1CCN(C(=O)N2CCC(NC(=O)Nc3nc4nn(C)cc4c4nc(-c5ccco5)nn34)CC2)CC1 | 120 nM | 2140 nM | 1280 nM | 31 nM | 1120 nM | – | – |
| Cn1cc2c(nc(NC(=O)NC3CCN(C(=O)NCc4ccc(Cl)cc4)CC3)n3nc(-c4ccco4)nc23)n1 | 90 nM | 505 nM | 1140 nM | 25 nM | 614 nM | – | – |
| Cl.Cn1cc2c(nc(NC(=O)Nc3ccncc3)n3nc(-c4ccco4)nc23)n1 | – | – | – | – | – | – | < 100 µg/mL |
| Cc1ccc(CNC(=O)N2CCC(NC(=O)Nc3nc4nn(C)cc4c4nc(-c5ccco5)nn34)CC2)cc1 | 12 nM | 2120 nM | 2810 nM | 3.9 nM | 396 nM | – | – |
| Cn1cc2c(nc(NC(=O)NC3CCN(C(=O)NCCc4ccccc4)CC3)n3nc(-c4ccco4)nc23)n1 | 23 nM | 1760 nM | 1840 nM | 6.8 nM | 182 nM | – | – |
| Cl.Cn1cc2c(nc(NC(=O)NC3CCN(CC4CCCCC4)CC3)n3nc(-c4ccco4)nc23)n1 | 30 nM | > 5000 nM | > 5000 nM | 9.7 nM | 3410 nM | 351 | 8000 µg/mL |
| Cc1ccc(CN2CCC(NC(=O)Nc3nc4nn(C)cc4c4nc(-c5ccco5)nn34)CC2)cc1 | 50 nM | > 5000 nM | > 5000 nM | 13.8 nM | 1480 nM | 107 | – |
| CC(C)NC(=O)N1CCC(NC(=O)Nc2nc3nn(C)cc3c3nc(-c4ccco4)nn23)CC1 | 34 nM | > 5000 nM | > 5000 nM | 9.8 nM | 1320 nM | – | – |
| Cl.Cn1cc2c(nc(NC(=O)NC3CCN(Cc4ccc(F)cc4)CC3)n3nc(-c4ccco4)nc23)n1 | – | – | – | – | – | – | 8000 µg/mL |
| Cn1cc2c(nc(NC(=O)NC3CCN(Cc4ccc(Cl)cc4)CC3)n3nc(-c4ccco4)nc23)n1 | 91 nM | > 5000 nM | > 5000 nM | 26 nM | 724 nM | – | – |
| C#CCN1CCC(NC(=O)Nc2nc3nn(C)cc3c3nc(-c4ccco4)nn23)CC1 | 105 nM | > 5000 nM | 789 nM | 25 nM | 802 nM | – | – |
| C=CCN1CCC(NC(=O)Nc2nc3nn(C)cc3c3nc(-c4ccco4)nn23)CC1 | 212 nM | > 5000 nM | 1420 nM | 51 nM | 3360 nM | – | – |
| Cn1cc2c(nc(NC(=O)NC3CCN(C(=O)NCc4ccccc4)CC3)n3nc(-c4ccco4)nc23)n1 | 29 nM | 1110 nM | > 5000 nM | 8.1 nM | 525 nM | – | – |
| Cn1cc2c(nc(NC(=O)NC3CCNCC3)n3nc(-c4ccco4)nc23)n1 | 262 nM | 2430 nM | > 5000 nM | 65 nM | > 5000 nM | – | – |
| Cn1cc2c(nc(NC(=O)NC3CCN(C(=O)NC4CCCC4)CC3)n3nc(-c4ccco4)nc23)n1 | 30 nM | > 5000 nM | > 5000 nM | 9.3 nM | 744 nM | – | – |

More lines, now with the values ahead:

| IC50 (Adenosine receptor A3 [1]) | IC50 (Adenosine receptor A2b) | Ki (Adenosine receptor A2a) | Ki (Adenosine receptor A3 [2]) | Ki (Adenosine receptor A1) | Ratio Ki [3] | solubility [4] | SMILES |
| --- | --- | --- | --- | --- | --- | --- | --- |
| 46 nM | 1540 nM | 1640 nM | 14.5 nM | 112 nM | 7.7 | – | Cn1cc2c(nc(NC(=O)NC3CCN(C(=O)NCCCc4ccccc4)CC3)n3nc(-c4ccco4)nc23)n1 |
| 42 nM | > 5000 nM | > 5000 nM | 12.4 nM | 371 nM | – | – | Cn1cc2c(nc(NC(=O)NC3CCN(Cc4ccc([N+](=O)[O-])cc4)CC3)n3nc(-c4ccco4)nc23)n1 |
| 116 nM | > 5000 nM | > 5000 nM | 30 nM | 1500 nM | – | – | CCNC(=O)N1CCC(NC(=O)Nc2nc3nn(C)cc3c3nc(-c4ccco4)nn23)CC1 |
| 180 nM | > 5000 nM | > 5000 nM | 44 nM | 1330 nM | – | – | Cn1cc2c(nc(NC(=O)NC3CCN(Cc4cccnc4)CC3)n3nc(-c4ccco4)nc23)n1 |
| 40 nM | > 5000 nM | 2220 nM | 11.8 nM | 166 nM | 14 | – | Cn1cc2c(nc(NC(=O)NC3CCN(Cc4ccc(C#N)cc4)CC3)n3nc(-c4ccco4)nc23)n1 |
| 910 nM | > 5000 nM | > 5000 nM | 253 nM | > 5000 nM | – | – | CN1CCC(NC(=O)Nc2nc3nn(C)cc3c3nc(-c4ccco4)nn23)CC1 |
| – | – | – | – | – | – | 15000 µg/mL | CN1CCC(NC(=O)Nc2nc3nn(C)cc3c3nc(-c4ccco4)nn23)CC1.Cl |
| 166 nM | > 5000 nM | > 5000 nM | 39 nM | 1190 nM | – | – | Cn1cc2c(nc(NC(=O)NC3CCN(Cc4ccncc4)CC3)n3nc(-c4ccco4)nc23)n1 |
| 26 nM | > 5000 nM | > 5000 nM | 7.7 nM | 805 nM | – | – | Cn1cc2c(nc(NC(=O)NC3CCN(C(=O)NC4CCCCCC4)CC3)n3nc(-c4ccco4)nc23)n1 |
| 44 nM | > 5000 nM | > 5000 nM | 13.7 nM | 761 nM | – | – | Cn1cc2c(nc(NC(=O)NC3CCN(C(=O)NC4CCCCC4)CC3)n3nc(-c4ccco4)nc23)n1 |
| 45 nM | > 5000 nM | > 5000 nM | 13.3 nM | 1160 nM | 87 | – | COc1ccc(CN2CCC(NC(=O)Nc3nc4nn(C)cc4c4nc(-c5ccco5)nn34)CC2)cc1 |
| 121 nM | 2060 nM | 526 nM | 30 nM | 703 nM | – | – | Cn1cc2c(nc(NC(=O)NC3CCN(Cc4ccccc4)CC3)n3nc(-c4ccco4)nc23)n1 |
| 301 nM | > 5000 nM | 1190 nM | 71 nM | 2790 nM | – | – | CCCN1CCC(NC(=O)Nc2nc3nn(C)cc3c3nc(-c4ccco4)nn23)CC1 |
| 15 nM | 1040 nM | 3260 nM | 4.9 nM | 408 nM | – | – | Cn1cc2c(nc(NC(=O)NC3CCN(C(=O)NCc4ccc(F)cc4)CC3)n3nc(-c4ccco4)nc23)n1 |
| 82 nM | > 5000 nM | > 5000 nM | 24 nM | 1050 nM | – | – | Cn1cc2c(nc(NC(=O)NC3CCN(Cc4ccc(F)cc4)CC3)n3nc(-c4ccco4)nc23)n1 |

— ChEMBL document CHEMBL2069218, “Water-soluble pyrazolo[4,3-e][1,2,4]triazolo[1,5-c]pyrimidines as human A₃ adenosine receptor antagonists” (J Med Chem, 2012)
